In PMC6221991 (Structure (London, England : 1993), 2018):
Values belong to the molecule of their own block, whether it stands above or below them.

How the values were obtained:
3T3-L1 cells = test: Differentiation of 3T3-L1 cells; format: cell-based, Mus musculus; details: for RNA-seq differential gene expression: 3T3-L1 cells, 6 days
Method in brief: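 Mouse 3T3-L1 embryo fibroblasts grown in DMEM with 10% heat-inactivated FBS, 2mM L-glutamine and 1% penicillin/streptomycin at 37 °C, 5% CO2. Test compound (1μM) added from the first day of differentiation; six days' incubation. Lipid droplets stained with Oil Red. Gene expression by qPCR: SYBR green, ΔΔ-Ct method normalised to Tbp. RNA-seq used stranded (dUTP) cDNA libraries. Mean ± SEM.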

PPRE = test: full length PPRE transactivation assay; format: cell-based; details: for EC50 PPRE: full length PPRE assay
human PPARα (hPPARα) = target: T1, human PPARα (hPPARα) (Homo sapiens, UniProt Q07869); test: PPARα GAL-4 transactivation assay in HEK293T cells; format: cell-based
T1 sequence (Q07869 239-466 limits assumed): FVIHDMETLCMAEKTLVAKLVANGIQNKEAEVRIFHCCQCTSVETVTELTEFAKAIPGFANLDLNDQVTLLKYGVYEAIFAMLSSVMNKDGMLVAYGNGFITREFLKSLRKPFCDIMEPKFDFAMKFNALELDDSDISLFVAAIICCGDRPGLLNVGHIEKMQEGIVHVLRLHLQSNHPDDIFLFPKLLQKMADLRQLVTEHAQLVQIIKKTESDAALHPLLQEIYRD

[1] = Plasma exposure following oral administration in mice; format: in vivo, C57BL/6 mice
PPARγ Gal-4 = target: T2, PPARγ Gal-4 (Homo sapiens, UniProt P37231); test: Gal4-PPARγ-LBD cell-based transactivation assay in HEK293T cells
T2 sequence (P37231 238-503 limits assumed): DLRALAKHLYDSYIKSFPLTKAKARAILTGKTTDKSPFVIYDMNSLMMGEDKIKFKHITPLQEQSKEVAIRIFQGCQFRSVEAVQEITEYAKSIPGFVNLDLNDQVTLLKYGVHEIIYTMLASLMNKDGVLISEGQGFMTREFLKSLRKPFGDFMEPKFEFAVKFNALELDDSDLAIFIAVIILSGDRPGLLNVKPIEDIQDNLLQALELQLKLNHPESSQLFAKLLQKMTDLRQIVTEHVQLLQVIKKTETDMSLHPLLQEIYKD

His-PPARγ = target: T3, His-PPARγ (Homo sapiens, UniProt P37231); test: TR-FRET NR box peptide recruitment assay; format: biochemical; details: FITC-labeled peptides
T3 sequence (P37231 1-505): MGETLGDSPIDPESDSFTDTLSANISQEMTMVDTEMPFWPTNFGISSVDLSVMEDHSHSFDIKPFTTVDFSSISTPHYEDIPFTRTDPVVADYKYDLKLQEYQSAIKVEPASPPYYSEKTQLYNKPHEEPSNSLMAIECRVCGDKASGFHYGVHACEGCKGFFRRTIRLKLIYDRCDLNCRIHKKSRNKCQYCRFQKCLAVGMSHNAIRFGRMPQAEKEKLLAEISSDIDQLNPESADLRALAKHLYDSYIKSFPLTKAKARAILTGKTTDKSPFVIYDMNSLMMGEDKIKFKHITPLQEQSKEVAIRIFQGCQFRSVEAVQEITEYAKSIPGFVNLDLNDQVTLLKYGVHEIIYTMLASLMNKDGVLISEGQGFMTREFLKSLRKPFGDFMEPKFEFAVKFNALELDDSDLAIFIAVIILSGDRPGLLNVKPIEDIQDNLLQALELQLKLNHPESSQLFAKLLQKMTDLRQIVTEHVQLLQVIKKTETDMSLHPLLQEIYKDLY

hPPARδ = target: T4, hPPARδ (Homo sapiens, UniProt Q03181); test: hPPARδ-Gal4 transactivation assay; format: cell-based; details: Figure S1A
T4 sequence (Q03181 1-441): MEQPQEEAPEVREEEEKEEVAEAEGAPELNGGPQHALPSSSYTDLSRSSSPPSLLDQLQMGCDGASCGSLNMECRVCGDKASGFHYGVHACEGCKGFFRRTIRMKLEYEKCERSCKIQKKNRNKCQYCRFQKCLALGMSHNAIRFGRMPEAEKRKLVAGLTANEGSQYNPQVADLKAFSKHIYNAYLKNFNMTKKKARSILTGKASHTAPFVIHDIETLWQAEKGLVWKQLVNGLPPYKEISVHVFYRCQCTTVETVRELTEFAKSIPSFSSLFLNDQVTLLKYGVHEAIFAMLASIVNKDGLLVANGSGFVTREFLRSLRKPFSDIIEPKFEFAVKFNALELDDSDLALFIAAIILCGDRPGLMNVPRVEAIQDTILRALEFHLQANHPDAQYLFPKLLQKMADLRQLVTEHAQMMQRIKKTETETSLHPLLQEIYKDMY

[2] = target: T5, phosphorylation of PPARγ at S273 (pS273) (Homo sapiens, UniProt P37231); test: In vitro Cdk5 kinase assay, phosphorylation of PPARγ at S273; format: biochemical; details: vs DMSO only controls
T5 sequence (P37231 1-505): T3 sequence (P37231 1-505)
Method in brief: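 1 μg immuno-purified WT PPARγ substrate pre-incubated with test compound for 30 min. Active Cdk5/p35 kinase then added in 25 mM Tris-HCl pH 7.5, 5 mM β-glycerophosphate, 2 mM DTT, 0.1 mM Na3VO4, 10 mM MgCl2 and 20 μM ATP, for 15 min at 30 °C. After SDS–PAGE, phospho-Ser in the K/R-S-P-K/R motif was detected with an anti-CDK-substrate antibody.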

[3] = target: T5, phosphorylation of PPARγ at S273 (pS273); details: ref Choi et al., 2010; cited from earlier work
PPARγ LBD = target: T6, PPARγ LBD (human, UniProt P37231 231-505); test: cross-linking
T6 sequence (looked up): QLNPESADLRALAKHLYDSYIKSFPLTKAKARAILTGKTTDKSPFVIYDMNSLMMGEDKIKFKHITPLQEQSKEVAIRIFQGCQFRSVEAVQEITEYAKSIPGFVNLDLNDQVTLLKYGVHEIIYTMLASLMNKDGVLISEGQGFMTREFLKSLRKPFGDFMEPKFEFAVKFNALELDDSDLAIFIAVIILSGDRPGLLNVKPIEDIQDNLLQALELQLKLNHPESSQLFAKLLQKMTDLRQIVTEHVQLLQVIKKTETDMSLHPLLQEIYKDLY

EC50 (PPRE; read-out: EC50 PPRE): 0.01 µM
Molecule: CN(CCOc1ccc(CC2SC(=O)NC2=O)cc1)c1ccccn1 (centres unmarked) [Rosiglitazone, reference compound]
RNA-seq differential gene expression (3T3-L1 cells): robust activation of a large gene set containing many known PPARγ target genes

Molecule: Cc1c(C)n(Cc2ccc(-c3ccccc3C(=O)O)cc2)c2ccc(C(=O)N[C@@H](C)c3ccc([N+](=O)[O-])cc3)cc12 [SR1664, reference compound]
EC50 (human PPARα (hPPARα); read-out: EC50 PPARα GAL-4): 8.6 µM
plasma concentration ([1]; C57BL/6 mice, oral, 40mg.kg−1, two hours after dosing): less than 1 μM
EC50 PPRE (PPRE): No activity

EC50 (PPARγ Gal-4; EC50 PPARγ Gal-4, HEK293T): 2.76 µM
Max.Stim. PPARγ Gal-4 (PPARγ Gal-4; HEK293T): 10%
EC50 PPARα GAL-4 (human PPARα (hPPARα)): No activity
transcriptional agonism, hPPARα-Gal4 transactivation (human PPARα (hPPARα); Figure S1A): no transcriptional agonism
PPARγ interaction with coactivator NR box peptides p300 and SRC1–2 (His-PPARγ): no enhanced interaction
PPARγ interaction with corepressor peptides NCOR1–3 and SMRT-2 (His-PPARγ): increased
transcriptional agonism, hPPARδ-Gal4 transactivation (hPPARδ): no transcriptional agonism
concentration at 2 h ([1]; C57BL/6, mouse, plasma, po, 40 mg.kg−1): 70 µM
% inhibition p273-PPARγ ([2]; 20μM, 20 µM): 77%
inhibition at 2 µM ([2]; read-out: % inhibition p273-PPARγ, 2μM): 25%
EC50 PPRE (PPRE): No activity
Molecule: Cc1c(C)n(Cc2ccc(C(C)(C)C(=O)O)cc2)c2ccc(C(=O)N[C@@H](C)c3cccc(C4CC4)c3)cc12 [SR11023, (S)-2-(4-((5-((1-(3-cyclopropylphenyl)ethyl)carbamoyl)-2,3-dimethyl-1H-indol-1-yl)methyl)phenyl)-2-methylpropanoic acid]
shift of the dose response curve for rosiglitazone in the GAL4-PPARG assay (PPARγ Gal-4; data not shown): significantly right-shift the dose response curve for rosiglitazone
RNA-seq differential gene expression (3T3-L1 cells): very modest regulation of only a small subset of PPARγ controlled genes
adipogenic activity (lipid formation, aP2 and cd36 expression) (3T3-L1 cells; differentiated 3T3-L1 cells, 1μM, six days): minimal adipogenic activity

PPARγ interaction with coactivator NR box peptides p300 and SRC1–2 (His-PPARγ): enhanced the association
PPARγ interaction with corepressor peptides NCOR1–3 and SMRT-2 (His-PPARγ): facilitated dissociation
Molecule: MRL24
inhibition of p273-PPARγ compared with Rosi [3]: More potent than Rosi to inhibit p273 ([Choi et al., 2010])

binding result (PPARγ LBD): binds
Molecule: LTERHKILHRLLQEGSPSD [SRC1–2 NR box peptide]
